According to ChEMBL document CHEMBL1152617, “Synthesis of 2- and 17-substituted estrone analogs and their antiproliferative structure-activity relationships compared to 2-methoxyestradiol” (Bioorg Med Chem, 2009):

Columns and labels:
HUVEC = assay: Antiangiogenic activity against HUVECs by Brdu incorporation assay; assay type: functional, cell-based; settings: Homo sapiens
Method in brief: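 After overnight attachment they were washed with PBS and held 24 h without growth factor (EBM, 2% FBS). They were then given increasing drug concentrations in EBM with 2% FBS plus 10 ng/mL bFGF for 48 h at 37 °C. Proliferation was read by BrdU ELISA.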

MCF7 = assay: Estrogenic activity in human MCF7 cells assessed as stimulation of cell proliferation relative to 2-methoxyestradiol; assay type: functional
Method in brief: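 MCF-7 were kept in DMEM/F12 with 10% FBS, seeded at 20–30,000 cells/well, adhered overnight and counted. After a PBS wash they were starved 3 days in phenol red-free IMEM with 2% charcoal-dextran-stripped FBS. Increasing concentrations were given, with medium renewed every 2–3 days. Cells were Coulter-counted after 8 or 10 days, in triplicate, and expressed as stimulation index relative to 2ME2 (1.00).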

[1] = Metabolic stability in human liver microsomes assessed as compound remaining at 5 uM after 15 mins by LCMS analysis relative to 0 mins; assay type: ADME, Microsome; settings: read-out: Stability
Method in brief: (§1)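 Human liver microsomes were incubated in 50 mM tris pH 7.5 with 10 mM MgCl2, 2 mM UDPGA, 25 µg alamethicin/mg microsomal protein and 5 µM compound. Aliquots at 0, 15, 30 and 60 min were quenched in acetonitrile with internal standard. Samples were analysed by C18 LCMS in negative ion mode as % remaining versus 0 min. Controls were BSA without microsomes, and incubations lacking UDPGA.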

[2] = Metabolic stability in human liver microsomes assessed as compound remaining at 5 uM after 30 mins by LCMS analysis relative to 0 mins; assay type: ADME, Microsome; settings: read-out: Stability; method in brief: as §1
[3] = Metabolic stability in human liver microsomes assessed as compound remaining at 5 uM after 60 mins by LCMS analysis relative to 0 mins; assay type: ADME, Microsome; settings: read-out: Stability; method in brief: as §1
[4] = tested on: MDA-MB-231 (Homo sapiens); assay: Antiproliferative activity against human MDA-MB-231 cells by Brdu incorporation assay
[5] = Antiproliferative activity against human U87MG cells by Brdu incorporation assay; assay type: functional, cell-based, U-87MG ATCC; settings: U-87 MG
Method in brief: (§2)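 Cells were grown in DMEM with 10% FBS, 2 mM L-glutamine and penicillin/streptomycin. They were seeded at 2000 cells/well, attached overnight, then exposed to increasing compound concentrations for 48 h. DNA synthesis was read by a colorimetric BrdU ELISA. Each condition was run in triplicate, with at least two experiments, reported as the mean ± SD of independent experiments.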

PC-3 = assay: Antiproliferative activity against human PC3 cells by Brdu incorporation assay; assay type: functional, cell-based; method in brief: as §2

Compound	remaining at 0.25 h, 5 µM [1]	remaining at 0.5 h, 5 µM [2]	remaining at 1 h, 5 µM [3]	IC50 [4]	IC50 (PC-3)	IC50 (HUVEC)	fold change (FC) (MCF7)	IC50 [5]
COc1cc2c(cc1O)CC[C@@H]1[C@@H]2CC[C@]2(C)C(C(N)=O)CC[C@@H]12 (stereo not given in full)	–	–	–	2.51 µM	21.5 µM	4.55 µM	–	11.2 µM
CCC=C1CC[C@H]2[C@@H]3CCc4cc(O)c(OC)cc4[C@H]3CC[C@]12C	–	–	–	7.89 µM	–	3.23 µM	0.47	–
C[C@@]12CCC[C@H]1[C@@H]1CCc3cc(O)ccc3[C@H]1CC2	–	–	–	41.3 µM	22 µM	8.22 µM	1.91	22.1 µM
C[C@@]12CCC[C@H]1[C@@H]1CCc3cc(O)c(N=[N+]=[N-])cc3[C@H]1CC2	–	–	–	7.12 µM	–	2.83 µM	2.04	–
COc1cc2c(cc1O)CC[C@@H]1[C@@H]2CC[C@]2(C)CCC[C@@H]12	94%	101%	117%	2.2 µM	8.49 µM	1.32 µM	0.24	7.59 µM
COc1cc2c(cc1O)CC[C@@H]1[C@@H]2CC[C@]2(C)[C@@H](O)CC[C@@H]12 [2-METHOXYESTRADIOL]	58%	29%	9.4%	1 µM	2.65 µM	–	–	8.54 µM
COc1cc2c(cc1O)CC[C@@H]1[C@@H]2CC[C@]2(C)[C@@H](NC(C)C)CC[C@@H]12	–	–	–	17.8 µM	23.4 µM	18.8 µM	0.11	49.2 µM
CN(C)c1cc2c(cc1O)CC[C@@H]1[C@@H]2CC[C@]2(C)CCC[C@@H]12.Cl	–	–	–	39.3 µM	26 µM	7.43 µM	2.17	34.2 µM
CNc1cc2c(cc1O)CC[C@@H]1[C@@H]2CC[C@]2(C)CCC[C@@H]12	–	–	–	26.8 µM	22.8 µM	4.11 µM	1.22	22.3 µM
C[C@@]12CCC[C@H]1[C@@H]1CCc3cc(O)c(N)cc3[C@H]1CC2	–	–	–	> 100 µM	> 80 µM	60.1 µM	1.49	> 100 µM
CCCC[C@H]1CC[C@H]2[C@@H]3CCc4cc(O)c(OC)cc4[C@H]3CC[C@]12C	–	–	–	33.5 µM	28.8 µM	12.6 µM	0.59	21.1 µM
COc1cc2c(cc1O)CC[C@@H]1[C@@H]2CC[C@]2(C)/C(=N/O)CC[C@@H]12	–	–	–	8.68 µM	8.11 µM	4.27 µM	1.22	9.4 µM
C[C@@]12CCC[C@H]1[C@@H]1CCc3cc(O)c(NC=O)cc3[C@H]1CC2	101%	86%	68%	24.6 µM	26 µM	6.8 µM	1.71	42.9 µM
COc1cc2c(cc1O)CC[C@@H]1[C@@H]2CC[C@]2(C)C(C(=O)O)CC[C@@H]12 (stereo not given in full)	–	–	–	> 100 µM	> 100 µM	35.9 µM	–	> 100 µM

Further lines, with some results ahead:

remaining at 0.25 h, 5 µM [1]	remaining at 0.5 h, 5 µM [2]	remaining at 1 h, 5 µM [3]	IC50 [4]	IC50 (PC-3)	Compound	IC50 (HUVEC)	fold change (FC) (MCF7)	IC50 [5]
76%	67%	5.8%	0.24 µM	–	C=C1CC[C@H]2[C@@H]3CCc4cc(O)c(OC)cc4[C@H]3CC[C@]12C	0.19 µM	0.89	–
67%	57%	47%	3.33 µM	6.46 µM	COc1cc2c(cc1O)CC[C@@H]1[C@@H]2CC[C@]2(C)[C@@H](C)CC[C@@H]12	2.4 µM	0.89	9.39 µM
–	–	–	72.5 µM	27.2 µM	COc1cc2c(cc1O)CC[C@@H]1[C@@H]2CC[C@]2(C)/C(=N/NS(=O)(=O)c3ccc(C)cc3)CC[C@@H]12	7.95 µM	0.43	27.3 µM
32%	30%	9%	9.77 µM	13.8 µM	COc1cc2c(cc1O)CC[C@@H]1[C@@H]2CC[C@]2(C)[C@@H](N)CC[C@@H]12	13.4 µM	0.19	19 µM
91%	76%	72%	48.1 µM	8.7 µM	CC[C@H]1CC[C@H]2[C@@H]3CCc4cc(O)c(OC)cc4[C@H]3CC[C@]12C	3.63 µM	0.49	12.8 µM
75%	75%	0.8%	0.58 µM	–	CC=C1CC[C@H]2[C@@H]3CCc4cc(O)c(OC)cc4[C@H]3CC[C@]12C	0.26 µM	0.89	–
–	–	–	0.73 µM	0.62 µM	COc1cc2c(cc1O)CC[C@@H]1[C@@H]2CC[C@]2(C)C=CC[C@@H]12	0.71 µM	0.3	0.88 µM
–	–	–	95.3 µM	85.4 µM	CCC[C@H]1CC[C@H]2[C@@H]3CCc4cc(O)c(OC)cc4[C@H]3CC[C@]12C	40.8 µM	0.69	87.9 µM
–	–	–	14 µM	–	CCCC=C1CC[C@H]2[C@@H]3CCc4cc(O)c(OC)cc4[C@H]3CC[C@]12C	3.47 µM	0.51	–
